Results taken from ChEMBL document CHEMBL1122720, “Synthesis and neuroleptic activity of N-[(1-ethyl-2-pyrrolidinyl)methyl]-2-methoxy-5-sulfonamidobenzamide s” (J Med Chem, 1984).

Tests used:
[1] = Toxicity in mice following p.o. administration.; assay type: organism-based; conditions: mouse, in vivo, po
Procedure, shortened: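 Groups of 10 mice received the drug orally. Deaths were scored on day 7 after dosing, and LD50 (mg/kg) was obtained by graphical interpolation.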

Mus musculus = test: Inhibition of apomorphine induced climbing in mice following p.o. administration.; assay type: functional; conditions: po
Procedure, shortened: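 Mice in two to three groups of 10 got the drug orally as a gum arabic suspension, then apomorphine 1 mg/kg s.c. 60 min later. Each mouse was caged in wire mesh and watched for 3 min from 20 min after apomorphine for wall-climbing, judged against a control group. ED50 (mg/kg) came from regression analysis.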

Canis familiaris = test: Inhibition of apomorphine induced emesis in dogs following p.o. administration.; assay type: functional; conditions: Canis lupus familiaris, po
Procedure, shortened: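 Dogs were fasted and dosed 1 h before apomorphine 0.1 mg/kg s.c. Vomits within 30 min were counted and compared with the same dog's count 2 weeks earlier. ED50 was found by the up-and-down method.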

Structure (SMILES)	LD50 [1]	ED50 (Mus musculus)	ED50 (Canis familiaris)
CCN1CCCC1CNC(=O)c1cc(N(C)S(N)(=O)=O)c(Cl)cc1OC (stereo unspecified)	> 1000 mg/kg	> 50 mg/kg	1 mg/kg
CCN1CCCC1CNC(=O)c1cc(NS(C)(=O)=O)c(Cl)cc1OC (stereo unspecified)	> 1000 mg/kg	9.1 mg/kg	0.1 mg/kg
CCN1CCCC1CNC(=O)c1cc(NS(=O)(=O)NC)c(C)cc1OC (stereo unspecified)	> 1000 mg/kg	> 50 mg/kg	> 1 mg/kg
CCN1CCCC1CNC(=O)c1cc(NS(=O)(=O)N(C)C)c(Cl)cc1OC (stereo unspecified)	> 1000 mg/kg	8.3 mg/kg	0.05 mg/kg
CCN1CCCC1CNC(=O)c1cc(N(C)S(N)(=O)=O)c(C)cc1OC (stereo unspecified)	> 1000 mg/kg	> 50 mg/kg	1 mg/kg
CCN1CCCC1CNC(=O)c1cc(N(C)S(=O)(=O)N(C)C)c(Cl)cc1OC (stereo unspecified)	750 mg/kg	31.8 mg/kg	0.1 mg/kg
CCN1CCCC1CNC(=O)c1cc(NS(=O)(=O)NC)c(Cl)cc1OC (stereo unspecified)	> 1000 mg/kg	> 50 mg/kg	> 1 mg/kg
CCN1CCCC1CNC(=O)c1cc(NS(N)(=O)=O)ccc1OC (stereo unspecified)	> 1000 mg/kg	> 50 mg/kg	10 mg/kg
CCN1CCCC1CNC(=O)c1cc(NS(N)(=O)=O)c(C)cc1OC (stereo unspecified)	> 1000 mg/kg	> 50 mg/kg	> 1 mg/kg
CCN1CCCC1CNC(=O)c1cc(NS(=O)(=O)N(C)C)c(C)cc1OC (stereo unspecified)	> 1000 mg/kg	13.3 mg/kg	0.05 mg/kg
CCN1CCCC1CNC(=O)c1cc(N(C)S(C)(=O)=O)c(C)cc1OC (stereo unspecified)	> 1000 mg/kg	26.1 mg/kg	1 mg/kg
CCN1CCCC1CNC(=O)c1cc(N(C)S(C)(=O)=O)c(Cl)cc1OC (stereo unspecified)	> 500 mg/kg	7.7 mg/kg	0.1 mg/kg
CCN1CCCC1CNC(=O)c1cc(N(C)S(N)(=O)=O)ccc1OC (stereo unspecified)	> 1000 mg/kg	> 50 mg/kg	1 mg/kg
CCN1CCCC1CNC(=O)c1cc(NS(N)(=O)=O)c(Cl)cc1OC (stereo unspecified)	> 1000 mg/kg	> 50 mg/kg	1 mg/kg
CCN1CCCC1CNC(=O)c1cc(N(C)S(C)(=O)=O)ccc1OC (stereo unspecified)	> 1000 mg/kg	22.9 mg/kg	0.17 mg/kg
CCN1CCCC1CNC(=O)c1cc(NS(=O)(=O)NC)ccc1OC (stereo unspecified)	> 1000 mg/kg	> 50 mg/kg	> 1 mg/kg
CCN1CCCC1CNC(=O)c1cc(NS(C)(=O)=O)c(C)cc1OC (stereo unspecified)	750 mg/kg	35.6 mg/kg	1 mg/kg
CCN1CCCC1CNC(=O)c1cc(N(C)S(=O)(=O)N(C)C)ccc1OC (stereo unspecified)	750 mg/kg	36.2 mg/kg	1 mg/kg
CCN1CCCC1CNC(=O)c1cc(S(N)(=O)=O)ccc1OC (stereo unspecified) [SULPIRIDE]	> 3000 mg/kg	174 mg/kg	0.09 mg/kg
CCN1CCCC1CNC(=O)c1cc(NS(=O)(=O)N(C)C)ccc1OC (stereo unspecified)	750 mg/kg	> 50 mg/kg	1 mg/kg
CCN1CCCC1CNC(=O)c1cc(NS(C)(=O)=O)ccc1OC (stereo unspecified)	> 500 mg/kg	> 50 mg/kg	2 mg/kg
CCN1CCCC1CNC(=O)c1cc(N(C)S(=O)(=O)N(C)C)c(C)cc1OC (stereo unspecified)	750 mg/kg	> 50 mg/kg	1 mg/kg
